For series [1], the target named is C-C chemokine receptor type 1 (Homo sapiens) (UniProt P32246). Kind of series: Antagonist activity at human CCR1 expressed in CHOK1 cells assessed as inhibition of CCL3-induced cAMP accumulation at 10 uM preincubated for 30 mins followed agonist addition measured after 30 to 60 mins. Format: functional, cell-based. The gist of the method:
(§1)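 GPCR cAMP assay with a single test concentration of 10 μM; result expressed as percentage inhibition for each chemokine receptor.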

Series [2] concerns the target C-C chemokine receptor type 5 (Homo sapiens) (UniProt P51681). The series is described as follows: Antagonist activity at human CCR5 expressed in CHOK1 cells assessed as inhibition of CCL3-induced cAMP accumulation at 10 uM preincubated for 30 mins followed agonist addition measured after 30 to 60 mins. Format: functional, cell-based. In short, it runs like this:
as §1
(In general: cAMP levels reflect the balance of adenylyl cyclase and phosphodiesterase activity.)

For series [3], the target named is C-C chemokine receptor type 6 (Homo sapiens) (UniProt P51684). The series is described as follows: Antagonist activity at human CCR6 expressed in CHOK1 cells assessed as inhibition of CCL20-induced cAMP accumulation at 10 uM preincubated for 30 mins followed agonist addition measured after 30 to 60 mins. Format: functional, cell-based. The gist of the method: as §1
Sequence of C-C chemokine receptor type 6 (Homo sapiens) (P51684 whole entry): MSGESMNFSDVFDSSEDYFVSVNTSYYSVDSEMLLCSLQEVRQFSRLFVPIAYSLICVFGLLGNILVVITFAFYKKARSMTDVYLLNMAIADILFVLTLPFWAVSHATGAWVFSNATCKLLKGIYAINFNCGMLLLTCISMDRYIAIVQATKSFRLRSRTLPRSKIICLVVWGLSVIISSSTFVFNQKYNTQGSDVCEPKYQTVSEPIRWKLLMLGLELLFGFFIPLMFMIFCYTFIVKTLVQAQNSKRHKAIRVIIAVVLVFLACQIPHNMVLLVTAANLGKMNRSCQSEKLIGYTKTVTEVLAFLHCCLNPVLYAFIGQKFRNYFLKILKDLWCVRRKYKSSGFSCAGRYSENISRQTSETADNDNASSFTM

Series [4] deals with C-C chemokine receptor type 10 (Homo sapiens) (UniProt P46092). The series is described as follows: Antagonist activity at human CCR10 expressed in CHOK1 cells assessed as inhibition of CCL27-induced cAMP accumulation at 10 uM preincubated for 30 mins followed agonist addition measured after 30 to 60 mins. Format: functional, cell-based. The gist of the method:
as §1

Series [5] deals with C-X-C chemokine receptor type 2 (Homo sapiens) (UniProt P25025). Kind of series: Antagonist activity at human CXCR2 expressed in CHOK1 cells assessed as inhibition of interleukin-8-induced cAMP accumulation at 10 uM preincubated for 30 mins followed agonist addition measured after 30 to 60 mins. Format: functional, cell-based. In short, it runs like this:
as §1

Series [6] addresses C-X-C chemokine receptor type 3 (Homo sapiens) (UniProt P49682). Kind of series: Antagonist activity at human CXCR3 expressed in CHOK1 cells assessed as inhibition of CXCL11-induced cAMP accumulation at 10 uM preincubated for 30 mins followed agonist addition measured after 30 to 60 mins. Format: functional, cell-based. The gist of the method:
as §1

A short description of series [7]: Cytotoxicity against human Detroit 551 cells. Format: cell-based.
The nature of series [8]: Cmax in C57BL/6 mouse at 6 mg/kg, sc measured up to 4 hrs post dose by LC-MS/MS analysis. Format: ADME, organism-based. Also noted: dose 6 mg/kg, route subcutaneous. The settings on record: in vivo. The gist of the method:
(§2)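 Male C57BL/6 mice (23.4–25.4 g), quarantined one week, non-fasted, n = 3; single SC dose of 6 mg/kg in 100% saline. Blood taken by cardiac puncture at 0, 0.03, 0.08, 0.25, 1, 1.5, 2 and 4 h and stored at -80 °C. Plasma analysed by LC–MS/MS; parameters from non-compartmental analysis; mean ± SD.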

Series [9] is described as follows: AUC (0 to 4 hrs) in C57BL/6 mouse at 6 mg/kg, sc measured up to 4 hrs post dose by LC-MS/MS analysis. Format: ADME, organism-based. Also noted: dose 6 mg/kg, time < 4 hr, route subcutaneous. The settings on record: in vivo. In short, it runs like this:
as §2

The subject of series [10] is Mus musculus. Kind of series: Therapeutic ratio of MTD for sc dosed C57BL/6 mouse to MED for hematopoietic stem cell mobilization in sc dosed C57BL/6 mouse. The gist of the method:
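MTD: C57BL/6 or ICR male mice dosed SC from low to high, n = 3 per group; MTD is the highest dose with zero mortality (0/3). MED: lowest SC dose raising blood CXCR4⁺ cells at 2 h, by flow cytometry, in the escalating-dose study. Ratio calculated as MTD/MED.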

The subject of series [11] is Mus musculus. Kind of series: Induction of hematopoietic stem cell mobilization in C57BL/6 mouse assessed as induction of movement of HSCs and EPCs into peripheral circulation at 35 mg/kg, sc measured after 2 hrs by flow cytometric analysis relative to control. Format: functional. A general note: In flow cytometry, cells or beads pass a laser one at a time.
For series [12], the system named is Mus musculus. Kind of series: Induction of hematopoietic stem cell mobilization in C57BL/6 mouse PBMC assessed as increase in CFU-GM colonies at 35 mg/kg, sc administered on day 5 post G-CSF addition measured after 2 hrs post dose by colony forming assay. Format: functional, organism-based. The gist of the method:
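Male C57BL/6 mice received G-CSF 100 µg/kg SC daily for 4 days. On day 5 they received G-CSF plus compound SC (6 or 35 mg/kg). Heparinized blood taken 2 h later; PBMCs isolated and cultured in methylcellulose medium for 10–14 days. CFU-GM colonies (aggregates of ≥50 cells) counted under an inverted microscope. 8–12 mice per group; mean ± SEM; t test against G-CSF alone.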

In series [13] the target is Muscarinic acetylcholine receptor M2 (Homo sapiens) (UniProt P08172). The series is described as follows: Displacement of [3H]AF-DX 384 from recombinant human Muscarinic M2 receptor at 10 uM after 60 mins by scintillation counting.
In series [14] the target is Voltage-gated inwardly rectifying potassium channel KCNH2 (Homo sapiens, UniProt Q12809). The series is described as follows: Inhibition of human ERG expressed in CHO cells up to 100 uM by automated patch-clamp assay. Format: cell-based. The gist of the method: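 hERG liability examined by patch-clamp at concentrations up to 100 μM.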
Sequence of Voltage-gated inwardly rectifying potassium channel KCNH2 (Q12809 whole entry): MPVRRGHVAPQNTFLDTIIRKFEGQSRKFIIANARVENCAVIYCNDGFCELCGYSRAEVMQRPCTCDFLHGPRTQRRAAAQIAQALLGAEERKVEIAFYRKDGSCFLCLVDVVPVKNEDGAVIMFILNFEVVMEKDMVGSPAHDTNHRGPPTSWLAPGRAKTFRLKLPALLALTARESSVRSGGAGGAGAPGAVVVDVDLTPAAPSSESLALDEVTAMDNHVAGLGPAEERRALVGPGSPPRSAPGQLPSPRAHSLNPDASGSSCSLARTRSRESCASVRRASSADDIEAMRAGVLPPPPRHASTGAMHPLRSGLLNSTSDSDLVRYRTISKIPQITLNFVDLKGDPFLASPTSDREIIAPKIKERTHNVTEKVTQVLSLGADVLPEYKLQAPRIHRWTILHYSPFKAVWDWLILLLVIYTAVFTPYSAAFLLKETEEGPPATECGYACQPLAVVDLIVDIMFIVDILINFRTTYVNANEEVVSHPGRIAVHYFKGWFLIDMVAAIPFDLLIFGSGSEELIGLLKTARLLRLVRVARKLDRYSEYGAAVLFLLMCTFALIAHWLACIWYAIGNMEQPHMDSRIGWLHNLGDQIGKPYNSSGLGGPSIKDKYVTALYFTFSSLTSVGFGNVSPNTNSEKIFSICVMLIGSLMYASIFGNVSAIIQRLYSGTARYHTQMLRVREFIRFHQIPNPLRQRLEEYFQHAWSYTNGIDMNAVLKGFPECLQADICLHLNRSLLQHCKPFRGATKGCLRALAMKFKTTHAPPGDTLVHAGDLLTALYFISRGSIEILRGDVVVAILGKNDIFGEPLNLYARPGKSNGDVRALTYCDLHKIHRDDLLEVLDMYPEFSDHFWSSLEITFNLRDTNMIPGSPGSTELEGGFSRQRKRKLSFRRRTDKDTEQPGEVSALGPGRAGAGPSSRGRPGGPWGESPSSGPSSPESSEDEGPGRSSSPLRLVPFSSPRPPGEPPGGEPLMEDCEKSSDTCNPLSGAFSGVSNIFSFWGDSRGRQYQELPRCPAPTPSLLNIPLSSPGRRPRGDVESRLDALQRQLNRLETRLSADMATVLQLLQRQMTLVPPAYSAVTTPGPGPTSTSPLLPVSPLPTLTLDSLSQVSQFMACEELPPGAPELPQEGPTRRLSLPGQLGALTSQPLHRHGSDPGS
In general terms: Patch clamp records ionic current or voltage across a cell membrane.

Series [15] has as its target Cytochrome P450 2C19 (Homo sapiens, UniProt P33261). Kind of series: Inhibition of human liver microsomal CYP2C19. Format: ADME.
The target in series [16] is Cytochrome P450 2E1 (Homo sapiens, UniProt P05181). Kind of series: Inhibition of human liver microsomal CYP2E1. Format: ADME.
Sequence of Cytochrome P450 2E1 (P05181 whole entry): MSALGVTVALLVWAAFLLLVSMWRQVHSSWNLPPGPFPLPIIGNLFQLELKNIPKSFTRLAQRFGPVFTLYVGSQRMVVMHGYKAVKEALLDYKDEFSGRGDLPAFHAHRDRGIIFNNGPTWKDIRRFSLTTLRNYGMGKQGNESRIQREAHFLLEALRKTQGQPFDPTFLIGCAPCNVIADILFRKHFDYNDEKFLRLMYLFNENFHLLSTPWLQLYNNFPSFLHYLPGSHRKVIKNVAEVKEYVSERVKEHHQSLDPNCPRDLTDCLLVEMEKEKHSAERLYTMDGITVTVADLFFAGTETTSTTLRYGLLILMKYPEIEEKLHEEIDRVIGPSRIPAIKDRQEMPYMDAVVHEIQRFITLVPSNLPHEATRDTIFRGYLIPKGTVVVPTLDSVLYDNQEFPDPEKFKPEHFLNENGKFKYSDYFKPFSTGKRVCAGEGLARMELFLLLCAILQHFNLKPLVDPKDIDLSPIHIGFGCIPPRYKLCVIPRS
Series [17] addresses Cytochrome P450 3A4 (Homo sapiens, UniProt P08684). The series is described as follows: Inhibition of human liver microsomal CYP3A4. Format: ADME.
The test system of series [18] is Mus musculus. Kind of series: In vivo antagonist activity at CXCR4 in C57BL/6 mouse assessed as induction of lymphocytes molization at 35 mg/kg, sc measured after 2 hrs relative to AMD3100. Format: functional. Also noted: scale not given: the % may be the effect or the level left. The gist of the method: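 C57BL/6 mice given a single SC injection at 6 or 35 mg/kg. Blood collected 2 h after dosing and analysed for total white blood cells, neutrophils, lymphocytes and monocytes.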

For series [19], the system named is Rattus norvegicus. The series is described as follows: Cardiotoxicity in Sprague-Dawley rat assessed as effect on heart weight at 50 mg/kg/day, sc administered for 14 days relative to control. Format: toxicity, organism-based. The settings on record: in vivo, 336 h. The gist of the method: (§3)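 Non-GLP 14-day repeated-dose study in SD rats given 50 mg/kg/day SC. Major organs (liver, kidney, lung, heart) compared with vehicle for size, weight and colour. Blood analysed for hematological and biochemical parameters.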

Series [20] concerns Rattus norvegicus. The series is described as follows: Hepatotoxicity in Sprague-Dawley rat assessed as effect on liver color at 50 mg/kg/day, sc administered for 14 days relative to control. Format: toxicity, organism-based. The settings on record: in vivo, 336 h. In short, it runs like this: as §3
The test system of series [21] is Rattus norvegicus. Kind of series: Renal toxicity in Sprague-Dawley rat assessed as effect on kidney color at 50 mg/kg/day, sc administered for 14 days relative to control. Format: organism-based. The note with it: in vivo, 336 h. In short, it runs like this: as §3
The test system of series [22] is Rattus norvegicus. Kind of series: Toxicity in Sprague-Dawley rat assessed as effect on lung color at 50 mg/kg/day, sc administered for 14 days relative to control. Format: organism-based. The settings on record: in vivo, 336 h. The gist of the method:
as §3

Series [23] concerns Mus musculus. The series is described as follows: Induction hematopoietic stem cell mobilization in sc dosed C57BL/6 mouse assessed as increase in CXCR4+ cells in blood measured after 2 hrs by APC-conjugated anti-CXCR4 -staining based flow cytometry relative to vehicle control. Format: functional. The note with it: C57BL/6, sc, read-out: MED. The gist of the method: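 Male C57BL/6 mice, 8–10 weeks old, given a single SC injection at escalating doses of 1, 6, 20, 35 and 50 mg/kg. Blood collected 2 h later and stained with antibodies including APC-anti-CXCR4. CXCR4⁺ cells counted by flow cytometry, at least 60,000 events per sample. n = 3 per group; mean ± SEM; t test against vehicle.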

In series [24] the test system is Rattus norvegicus. The series is described as follows: Renal toxicity in Sprague-Dawley rat assessed as effect on kidney histology parameters up to 100 mg/kg/day, sc after 24 hrs by H and E staining based microscopy. Format: organism-based. The settings on record: in vivo. In short, it runs like this:
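Acute kidney histology study in SD rats at doses up to 100 mg/kg. Renal tissue compared with controls by photomicrographs.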

Molecules are shown by their SMILES. The source made the active and inactive calls. The rule behind the calls is not given here.

Sequence of Cytochrome P450 2C19 (P33261 whole entry): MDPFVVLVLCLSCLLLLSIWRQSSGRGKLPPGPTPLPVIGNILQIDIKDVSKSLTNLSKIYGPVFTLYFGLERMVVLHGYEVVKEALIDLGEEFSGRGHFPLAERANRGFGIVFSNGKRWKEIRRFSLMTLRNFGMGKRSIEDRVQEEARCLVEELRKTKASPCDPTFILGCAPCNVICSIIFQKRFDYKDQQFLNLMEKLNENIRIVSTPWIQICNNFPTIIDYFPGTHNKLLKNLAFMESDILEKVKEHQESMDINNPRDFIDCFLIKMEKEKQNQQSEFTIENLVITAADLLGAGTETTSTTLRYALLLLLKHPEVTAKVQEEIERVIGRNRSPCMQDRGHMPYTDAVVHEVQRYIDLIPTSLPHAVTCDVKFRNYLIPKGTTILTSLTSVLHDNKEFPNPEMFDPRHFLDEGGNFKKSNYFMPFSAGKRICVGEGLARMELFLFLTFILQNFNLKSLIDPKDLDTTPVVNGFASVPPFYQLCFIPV
Sequence of C-C chemokine receptor type 5 (Homo sapiens) (P51681 whole entry, looked up): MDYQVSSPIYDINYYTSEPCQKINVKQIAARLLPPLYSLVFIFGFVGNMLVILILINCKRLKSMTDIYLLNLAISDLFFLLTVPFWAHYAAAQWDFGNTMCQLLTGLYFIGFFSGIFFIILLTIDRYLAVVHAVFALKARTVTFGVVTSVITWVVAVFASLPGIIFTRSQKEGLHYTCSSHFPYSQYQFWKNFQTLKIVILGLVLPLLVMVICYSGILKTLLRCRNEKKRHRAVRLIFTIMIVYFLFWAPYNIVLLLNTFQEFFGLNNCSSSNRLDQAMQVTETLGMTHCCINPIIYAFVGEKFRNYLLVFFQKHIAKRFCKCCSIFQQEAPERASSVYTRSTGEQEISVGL
Sequence of C-X-C chemokine receptor type 3 (Homo sapiens) (P49682 whole entry): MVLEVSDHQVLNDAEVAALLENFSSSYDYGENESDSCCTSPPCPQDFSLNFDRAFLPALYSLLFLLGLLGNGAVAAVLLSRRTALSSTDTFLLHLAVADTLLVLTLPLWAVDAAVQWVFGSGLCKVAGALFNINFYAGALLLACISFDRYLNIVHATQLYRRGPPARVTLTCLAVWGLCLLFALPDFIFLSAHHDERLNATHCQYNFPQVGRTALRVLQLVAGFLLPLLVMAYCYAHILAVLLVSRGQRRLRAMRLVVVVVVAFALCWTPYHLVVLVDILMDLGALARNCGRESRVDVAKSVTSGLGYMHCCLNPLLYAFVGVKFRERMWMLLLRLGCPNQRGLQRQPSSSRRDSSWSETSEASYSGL
Sequence of Cytochrome P450 3A4 (P08684 whole entry): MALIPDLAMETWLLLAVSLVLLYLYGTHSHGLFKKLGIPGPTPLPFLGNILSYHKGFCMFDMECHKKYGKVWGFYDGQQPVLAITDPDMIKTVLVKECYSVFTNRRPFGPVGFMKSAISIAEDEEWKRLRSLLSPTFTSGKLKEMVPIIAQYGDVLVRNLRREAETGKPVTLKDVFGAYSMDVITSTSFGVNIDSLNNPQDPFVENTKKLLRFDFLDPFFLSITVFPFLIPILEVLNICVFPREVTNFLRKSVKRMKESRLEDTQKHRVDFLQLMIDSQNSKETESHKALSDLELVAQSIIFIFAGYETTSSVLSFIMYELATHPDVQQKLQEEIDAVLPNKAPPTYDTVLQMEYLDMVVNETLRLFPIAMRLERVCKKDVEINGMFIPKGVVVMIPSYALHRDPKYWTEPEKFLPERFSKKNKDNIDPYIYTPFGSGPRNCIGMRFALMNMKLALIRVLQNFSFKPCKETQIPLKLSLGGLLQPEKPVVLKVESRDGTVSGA
Sequence of C-C chemokine receptor type 10 (Homo sapiens) (P46092 whole entry): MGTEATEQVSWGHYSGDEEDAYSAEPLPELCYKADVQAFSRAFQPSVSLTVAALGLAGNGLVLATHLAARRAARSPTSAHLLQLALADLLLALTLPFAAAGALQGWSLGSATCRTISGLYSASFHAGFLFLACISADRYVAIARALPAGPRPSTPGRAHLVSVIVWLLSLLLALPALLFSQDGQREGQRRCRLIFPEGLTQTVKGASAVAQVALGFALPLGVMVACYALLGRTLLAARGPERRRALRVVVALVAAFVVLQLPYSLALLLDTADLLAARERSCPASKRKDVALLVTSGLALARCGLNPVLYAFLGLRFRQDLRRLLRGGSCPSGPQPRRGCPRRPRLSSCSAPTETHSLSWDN
Sequence of C-X-C chemokine receptor type 2 (Homo sapiens) (P25025 whole entry): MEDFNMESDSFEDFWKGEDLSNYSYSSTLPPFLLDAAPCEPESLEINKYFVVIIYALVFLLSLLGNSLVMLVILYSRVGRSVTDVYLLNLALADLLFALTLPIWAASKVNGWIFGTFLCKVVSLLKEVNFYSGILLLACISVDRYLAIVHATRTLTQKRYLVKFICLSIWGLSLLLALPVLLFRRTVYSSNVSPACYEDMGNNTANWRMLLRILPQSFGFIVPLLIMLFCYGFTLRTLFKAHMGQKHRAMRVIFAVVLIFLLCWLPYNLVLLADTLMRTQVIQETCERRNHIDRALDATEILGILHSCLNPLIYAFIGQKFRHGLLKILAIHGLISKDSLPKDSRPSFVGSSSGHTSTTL
Sequence of C-C chemokine receptor type 1 (Homo sapiens) (P32246 whole entry): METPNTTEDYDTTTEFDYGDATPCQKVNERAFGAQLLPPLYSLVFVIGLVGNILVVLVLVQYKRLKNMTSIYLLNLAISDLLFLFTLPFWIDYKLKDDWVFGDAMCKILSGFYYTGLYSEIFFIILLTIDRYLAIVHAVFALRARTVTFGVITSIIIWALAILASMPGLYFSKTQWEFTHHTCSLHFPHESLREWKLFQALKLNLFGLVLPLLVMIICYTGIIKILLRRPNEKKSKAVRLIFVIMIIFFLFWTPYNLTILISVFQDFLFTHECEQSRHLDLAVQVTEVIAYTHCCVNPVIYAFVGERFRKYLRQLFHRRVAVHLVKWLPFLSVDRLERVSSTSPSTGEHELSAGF

As for `Cc1cc(NC2CCN(C(=O)CCNCC(=O)O)CC2)nc(NCc2cn(CCCNCCCNC3CCCCC3)nn2)n1`, the Efficacy in [1] was -1.2%; in series [2], 0.5%; in series [3], -2.2%; in series [4] it was 0.5%; in [5], 0.5%; in series [6], -7.6%. In addition, the CC50 (usually the concentration at which the toxic effect on the cells reaches its halfway point) in series [7] is greater than 100 µM. In addition, the Cmax (commonly the peak of the concentration-time curve) in [8] is 16.4 µg/mL. Besides, the AUC(0-t) (usually the area under the concentration-time curve up to a stated or last time point) at 4 h in series [9] was 13.5 µg·h/mL. In addition, in series [10], the TI is reported as 12.5. In series [11], the “fold change (FC)” value is 7. For the same molecule, in series [12], the result was Active. Also, in series [13], the inhibition (as a rule, the relative decrease from the control value, in per cent) is 70%. Also, in [14], the “inhibition (INH)” value is given as “Not Active”. Besides, the IC50 in series [15], in series [16] and in [17] was greater than 100 µM throughout. Besides, the Activity is recorded as 30 - 50% in [18]; “Non-Toxic” in series [19]; “Non-Toxic” in [20]; “Non-Toxic” in [21]; “Non-Toxic” in series [22]; “Non-Toxic” in series [24]. Also, the minimal effective dose in [23] was 6 mg/kg.

Source of the values: ChEMBL document CHEMBL4024793, “Development of Stem-Cell-Mobilizing Agents Targeting CXCR4 Receptor for Peripheral Blood Stem Cell Transplantation and Beyond” (J Med Chem, 2018).
